In series [1] the target is T1, 5-hydroxytryptamine receptor 1A (Rattus norvegicus, UniProt P19327).
T1 sequence (P19327 whole entry): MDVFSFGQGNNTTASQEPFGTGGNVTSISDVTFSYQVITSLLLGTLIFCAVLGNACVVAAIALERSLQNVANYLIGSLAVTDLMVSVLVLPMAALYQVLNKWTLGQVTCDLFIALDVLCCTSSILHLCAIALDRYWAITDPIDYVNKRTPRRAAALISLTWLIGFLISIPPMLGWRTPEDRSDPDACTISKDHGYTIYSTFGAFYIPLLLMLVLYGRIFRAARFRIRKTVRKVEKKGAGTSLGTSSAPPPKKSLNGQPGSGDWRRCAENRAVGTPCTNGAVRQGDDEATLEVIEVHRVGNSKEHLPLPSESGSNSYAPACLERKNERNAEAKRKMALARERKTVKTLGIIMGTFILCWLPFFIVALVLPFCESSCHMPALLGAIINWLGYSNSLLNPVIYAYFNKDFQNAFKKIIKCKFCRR
Description: Displacement of [3H]-8-OH-DPAT from 5-HT1A receptor in rat hippocampal membrane by liquid scintillation analysis. The class given is cell membranes, Hippocampus. The essentials: (§1)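 Native rat membranes were used: hippocampus with [3H]-8-OH-DPAT (170 Ci/mmol) and 5-HT for non-specific binding; cortex with [3H]-ketanserin (88.0 Ci/mmol) and methysergide; hypothalamus with [3H]-5-CT (34.5 Ci/mmol) and 5-HT. Compounds were tested in triplicate at 7–8 concentrations (10⁻¹¹–10⁻⁴ M). Read-out was liquid scintillation counting. Ki came from nonlinear regression with Cheng-Prusoff, as the mean of at least two experiments.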

Series [2] has as its target 5-hydroxytryptamine receptor 7 (Rattus norvegicus, UniProt P32305). Briefly: Displacement of [3H]-5-CT from 5-HT7 receptor in rat hypothalamic membrane by liquid scintillation analysis. The series is classed as cell membranes. The essentials:
as §1
On the technique in general: In a radioligand displacement assay an active substance lowers the binding of a labelled ligand.

In series [3] the target is 5-hydroxytryptamine receptor 2A (Rattus norvegicus, UniProt P14842). Briefly: Displacement of [3H]ketanserin from 5-HT2A receptor in rat cortical membrane by liquid scintillation analysis. The class given is cell membranes. The essentials:
as §1

The test system of series [4] is Mus musculus. Description: Antipsychotic activity in ip dosed CD-1 mouse assessed as inhibition of D-amphetamine-induced hyperlocomotor activity. The class given is functional, organism-based. The procedure, abridged:
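Male CD-1 mice, 8-10 per dose. d-Amphetamine was given s.c. 30 min pretest; test compound i.p. 60 min pretest in 1% Tween 80. After 30 min habituation in the activity monitor, ambulation crossings were counted for 1 h, recorded every 5 min.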

For series [5], the system named is Mus musculus. Briefly: Anti-depressant like activity in Swiss albino mouse assessed as shortening of immobility time at 0.01 to 0.1 mg/kg, ip by forced swim test. The series is classed as functional, organism-based.
The test system of series [6] is Mus musculus. Briefly: Toxicity in ip dosed CD-1 mouse assessed as minimum dose required for induction of catalepsy by bar test. The class given is organism-based. As to conditions: in vivo. The essentials:
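Male CD-1 mice, 10 per group, given compound i.p. (1% Tween 80 suspension). Forelimbs were placed on a horizontal rod 4 cm high at 30, 60 and 120 min. Catalepsy was scored up to 3 (≥60 s on bar). Minimum cataleptogenic dose is the lowest dose giving a mean score ≥1 at any of those times.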

Series [7] deals with Mus musculus. Description: Antianxiety-like activity in Swiss albino mouse assessed as number of punished crossings at 0.06 to 0.5 mg/kg, ip by four-plate test. The series is classed as functional, organism-based. The procedure, abridged: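 Four-plate test in male Swiss albino mice, 8-10 per dose, dosed i.p. in Tween 80 vehicle. After 15-s habituation, a 0.8 mA, 0.5 s foot shock was given at each plate crossing, with a 3 s shock-free interval. Punished crossings were counted over a 1-min session.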

Series [8] relates to Mus musculus. Briefly: Toxicity in ip dosed spontaneous locomotor activity CD-1 mouse model assessed as dose required to cause sedation. The series is classed as organism-based. Particulars: in vivo. The procedure, abridged: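 CD-1 mice, 8-10 per dose, with compound given i.p. in 1% Tween 80 suspension 60 min before testing. After 30 min habituation in individual cages, ambulation (channel crossings) was counted over 1 h, recorded every 5 min. Mean ± SEM, one-way ANOVA with Bonferroni test.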

The target of a further series is D(2) dopamine receptor (Rattus norvegicus, UniProt P61169). Briefly: Displacement of [3H]spiperone from D2 receptor in rat striatum by liquid scintillation counting analysis. The procedure, abridged:
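Rat striatal membranes with [3H]-spiperone. Compounds were tested in triplicate at 7–8 concentrations (10⁻¹¹–10⁻⁴). Ki values were calculated.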

pKi: −log10 of the molar value. Activity calls are given as the source filed them. The rule behind the calls is not given here.

By pKi is commonly meant the Ki on a negative log10 scale, so that one unit is a factor of ten.

Sequence of 5-hydroxytryptamine receptor 2A (P14842 whole entry): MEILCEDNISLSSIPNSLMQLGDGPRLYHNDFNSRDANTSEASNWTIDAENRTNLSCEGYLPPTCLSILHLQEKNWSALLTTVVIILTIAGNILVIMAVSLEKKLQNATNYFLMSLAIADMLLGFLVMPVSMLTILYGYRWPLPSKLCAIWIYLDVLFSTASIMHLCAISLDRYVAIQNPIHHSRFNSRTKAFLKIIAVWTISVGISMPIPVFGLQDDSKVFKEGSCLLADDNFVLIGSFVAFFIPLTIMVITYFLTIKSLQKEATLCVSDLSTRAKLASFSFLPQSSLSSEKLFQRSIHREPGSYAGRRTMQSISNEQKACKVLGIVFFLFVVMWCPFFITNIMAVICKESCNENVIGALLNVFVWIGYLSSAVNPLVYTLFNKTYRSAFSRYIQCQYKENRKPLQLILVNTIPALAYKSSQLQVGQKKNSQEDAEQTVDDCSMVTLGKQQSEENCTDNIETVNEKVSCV
Sequence of D(2) dopamine receptor (P61169 whole entry): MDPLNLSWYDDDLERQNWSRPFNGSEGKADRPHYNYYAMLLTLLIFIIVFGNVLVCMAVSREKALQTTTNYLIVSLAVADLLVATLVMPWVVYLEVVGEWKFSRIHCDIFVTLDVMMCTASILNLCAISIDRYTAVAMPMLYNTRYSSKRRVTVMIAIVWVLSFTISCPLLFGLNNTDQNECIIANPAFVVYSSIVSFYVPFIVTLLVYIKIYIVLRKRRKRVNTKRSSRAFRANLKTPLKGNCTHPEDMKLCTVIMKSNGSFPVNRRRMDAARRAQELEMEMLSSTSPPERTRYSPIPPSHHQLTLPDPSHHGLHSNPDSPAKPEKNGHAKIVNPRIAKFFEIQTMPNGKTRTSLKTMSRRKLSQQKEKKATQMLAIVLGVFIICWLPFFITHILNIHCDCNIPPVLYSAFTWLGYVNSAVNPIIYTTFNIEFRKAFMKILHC
Sequence of 5-hydroxytryptamine receptor 7 (P32305 whole entry): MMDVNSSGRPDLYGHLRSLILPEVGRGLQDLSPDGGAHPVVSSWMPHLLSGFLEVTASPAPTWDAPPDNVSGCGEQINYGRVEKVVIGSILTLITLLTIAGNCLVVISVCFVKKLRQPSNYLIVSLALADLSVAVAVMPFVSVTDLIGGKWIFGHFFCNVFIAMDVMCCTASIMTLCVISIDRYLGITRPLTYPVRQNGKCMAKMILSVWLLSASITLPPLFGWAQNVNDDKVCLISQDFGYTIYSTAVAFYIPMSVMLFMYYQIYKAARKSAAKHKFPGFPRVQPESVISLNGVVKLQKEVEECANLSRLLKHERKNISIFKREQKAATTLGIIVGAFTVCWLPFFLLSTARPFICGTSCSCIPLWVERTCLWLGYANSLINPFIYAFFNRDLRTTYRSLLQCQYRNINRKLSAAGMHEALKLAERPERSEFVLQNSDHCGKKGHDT

As for `O=C1NC2(CCCCC2c2ccccc2)C(=O)N1CCCCN1CCN(c2ccccc2)CC1` (centres undefined), the results for the pKi in series [1], in series [2] and in series [3] were 6.51, 5.82 and 6.38, respectively.

On to `O=C1CCc2ccc(OCCCCN3CCN(c4cccc(Cl)c4Cl)CC3)cc2N1` [ARIPIPRAZOLE], for which the inhibition result in the series on Mus musculus [4] is “Dose-dependent effect”. Further, in the series with Mus musculus [5], the inhibition result is “inactive”. In addition, the Activity in the series with Mus musculus [6] and in the series on Mus musculus [8] was 1 mg/kg throughout. Besides, in the series on Mus musculus [7], the outcome was inactive.

Regarding `O=C1NC2(CCC(c3ccccc3)CC2)C(=O)N1CCCCN1CCN(c2cccc(C(F)(F)F)c2)CC1` (centres undefined), the pKi was under 5.00 on D(2) dopamine receptor, 7.66 in [1], 6.42 in series [2] and 6.91 in [3].

Consider `O=C1NC2(CCC(c3ccccc3)CC2)C(=O)N1CCCCN1CCN(c2cccc(Cl)c2)CC1` (centres undefined), for which the pKi at D(2) dopamine receptor was under 5.00; in series [1], 7.52; in series [2], 6.11; in series [3], 7.42.

Consider `O=C1NC2(CCC(c3ccccc3)CC2)C(=O)N1CCCCN1CCN(c2ccccc2)CC1` (centres undefined), for which the pKi in series [1] was 7.46; in series [2], 6.29; in series [3], 7.32.

As to `O=C1NC2(CCc3ccccc32)C(=O)N1CCCCN1CCN(c2ccccc2)CC1` (centres undefined), the pKi is 7.12 in series [1], 7.03 in series [2] and 6.95 in series [3].

For `O=C1NC2(CCCc3ccccc32)C(=O)N1CCCCN1CCN(c2cccc(C(F)(F)F)c2)CC1` (centres undefined), the pKi at D(2) dopamine receptor is 6.22; in series [1], 8.28; in series [2], 6.93; in [3], 6.80.

Regarding `O=C1NC2(CCCc3ccccc32)C(=O)N1CCCCN1CCN(c2ccccc2)CC1` (centres undefined), the pKi at D(2) dopamine receptor was 6.13; in [1], 7.89; in series [2] it was 6.94; in series [3] it was 7.11.

For the compound `O=C1NC2(CCc3ccccc32)C(=O)N1CCCCN1CCN(c2cccc(C(F)(F)F)c2)CC1` (centres undefined), the pKi at D(2) dopamine receptor was 6.39; in series [1], 8.22; in [2], 7.17; in series [3] it was 7.06.

For the compound `COc1ccccc1N1CCN(CCCCN2C(=O)NC3(CCCCC3c3ccccc3)C2=O)CC1` (centres undefined), the results for the pKi in series [1], in series [2] and in series [3] were 7.38, 7.20 and 6.30, respectively.

As for `O=C1NC2(CCCCC2c2ccccc2)C(=O)N1CCCCN1CCN(c2cccc(Cl)c2)CC1` (centres undefined), the pKi in series [1] was 6.95; in series [2] it was 7.37; in [3] it was 6.77.

Turning to `COc1ccccc1N1CCN(CCCCN2C(=O)NC3(CCC(c4ccccc4)CC3)C2=O)CC1` (centres undefined), the pKi is 7.10 on D(2) dopamine receptor, 8.52 in [1], 6.89 in [2] and 7.12 in [3].

(Values after ChEMBL document CHEMBL3588770, “Novel spirohydantoin derivative as a potent multireceptor-active antipsychotic and antidepressant agent” (Bioorg Med Chem, 2015).)
